Columns and labels:
[1] = molecular target: T1, Broad substrate specificity ATP-binding cassette transporter ABCG2 (Homo sapiens, UniProt Q9UNQ0); assay: Binding affinity to ABCG2 (unknown origin) expressed in HEK293 cells assessed as modulation of 5D3 binding at 2 uM after 45 mins by flow cytometric analysis relative to Ko143; assay type: cell-based; settings: hek293, 0.75 h
T1 sequence (Q9UNQ0 whole entry): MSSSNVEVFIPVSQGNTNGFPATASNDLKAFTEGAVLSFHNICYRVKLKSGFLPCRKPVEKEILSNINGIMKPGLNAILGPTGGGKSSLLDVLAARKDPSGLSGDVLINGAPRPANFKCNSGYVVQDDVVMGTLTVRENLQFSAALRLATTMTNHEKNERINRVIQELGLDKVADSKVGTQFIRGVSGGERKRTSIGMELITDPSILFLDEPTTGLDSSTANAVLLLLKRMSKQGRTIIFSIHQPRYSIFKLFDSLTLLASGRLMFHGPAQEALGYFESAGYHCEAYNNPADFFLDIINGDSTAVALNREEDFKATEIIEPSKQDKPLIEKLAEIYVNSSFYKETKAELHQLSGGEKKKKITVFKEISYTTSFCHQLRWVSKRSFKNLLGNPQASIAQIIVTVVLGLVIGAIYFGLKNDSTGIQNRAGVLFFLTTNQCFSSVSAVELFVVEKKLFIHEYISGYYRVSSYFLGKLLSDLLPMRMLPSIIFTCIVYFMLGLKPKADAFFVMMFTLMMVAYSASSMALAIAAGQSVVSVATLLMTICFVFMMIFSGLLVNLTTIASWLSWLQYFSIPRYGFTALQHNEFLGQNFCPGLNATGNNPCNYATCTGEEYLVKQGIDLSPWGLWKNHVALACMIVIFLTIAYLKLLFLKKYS
Outline: (§1)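 5D3 shift assay on ABCG2-transfected HEK293 cells (0.5 × 10^6 cells/tube) in PBS with 0.5% BSA. Compound at 2 or 5 μM plus 5D3 anti-ABCG2 antibody or isotype control (1 μg/mL), 45 min at 37 °C. Anti-mouse Alexa Fluor 488 secondary (3 μg/mL), 30 min at 37 °C. Binding read by flow cytometry, expressed relative to 2 μM Ko143 (100%). Mean ± SD of ≥3 independent experiments.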

ABCG2 [2] = molecular target: T2, ABCG2 (Homo sapiens, UniProt Q9UNQ0); assay: Inhibition of ABCG2 (unknown origin)-mediated mitoxantrone efflux expressed in HEK293 cells at 5 to 10 uM after 30 mins by flow cytometric analysis relative to control; assay type: cell-based; settings: HEK293 cells expressing ABCG2, probe mitoxantrone, read-out: Imax
T2 sequence (Q9UNQ0 whole entry): T1 sequence (Q9UNQ0 whole entry)

[3] = molecular target: T1, Broad substrate specificity ATP-binding cassette transporter ABCG2; assay: Inhibition of ABCG2-mediated mitoxantrone efflux in mitoxantrone-selected human H460 cells after 30 mins by flow cytometric analysis; assay type: cell-based
[4] = molecular target: T1, Broad substrate specificity ATP-binding cassette transporter ABCG2; assay: Inhibition of human ABCG2 expressed in Sf9 insect cell membranes assessed as inhibition of quercetin-stimulated ATPase activity after 30 mins by colorimetric analysis in presence of sodium orthovanadate; settings: for inhibition (INH): human, sf9, 0.5 h
Outline: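 Quercetin (2 μM)-stimulated vanadate-sensitive ATPase assay on cholesterol-loaded ABCG2 Sf9 membranes (10 μg/sample) in Tris/NaCl buffer, pH 8.0. Compound at 0.01, 0.03, 0.5 and 2 μM. ATP-Mg 3.9 mM, 30 min at 37 °C. Released phosphate read colorimetrically at 880 nm. IC50 estimated as 50% inhibition of initial activity; three independent experiments.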

ABCG2 [5] = molecular target: T2, ABCG2; assay: Inhibition of ABCG2-mediated mitoxantrone efflux in mitoxantrone-selected human H460 cells at 5 to 10 uM after 30 mins by flow cytometric analysis relative to control; assay type: cell-based; settings: probe mitoxantrone, read-out: Imax
[6] = molecular target: T1, Broad substrate specificity ATP-binding cassette transporter ABCG2; assay: Inhibition of human ABCG2 ATPase activity expressed in Sf9 insect cell membranes at 2 uM after 30 mins by colorimetric analysis relative to basal control in presence of sodium orthovanadate; settings: sf9, 0.5 h
Outline: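 Basal vanadate-sensitive ATPase assay on cholesterol-loaded membranes from human ABCG2-expressing Sf9 cells (0.5 mg/mL; 10 μg/sample). Buffer: 50 mM Tris-HCl, 50 mM NaCl, pH 8.0, with azide, ouabain, DTT and EGTA, ± 0.33 mM orthovanadate. Compound at 2 μM, or substrates nilotinib 0.1 μM, quercetin 2 μM, prazosin 20 μM. ATP-Mg 3.9 mM, 30 min at 37 °C. Phosphate read by molybdate/ascorbate at 880 nm.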

[7] = molecular target: T1, Broad substrate specificity ATP-binding cassette transporter ABCG2; assay: Binding affinity to ABCG2 (unknown origin) expressed in HEK293 cells assessed as modulation of 5D3 binding at 5 uM after 45 mins by flow cytometric analysis relative to Ko143; assay type: cell-based; settings: hek293, 0.75 h; outline: as §1
[8] = molecular target: T1, Broad substrate specificity ATP-binding cassette transporter ABCG2; assay: Inhibition of ABCG2 (unknown origin)-mediated mitoxantrone efflux expressed in HEK293 cells after 30 mins by flow cytometric analysis; assay type: cell-based
[9] = molecular target: Multidrug resistance-associated protein 1 (Homo sapiens, UniProt P33527); assay: Inhibition of ABCC1 (unknown origin)-mediated calcein-AM efflux expressed in HEK293 cells at 5 uM after 30 mins by flow cytometric analysis; assay type: cell-based; settings: hek293, 0.5 h
[10] = molecular target: T1, Broad substrate specificity ATP-binding cassette transporter ABCG2; assay: Inhibition of ABCG2 (unknown origin)-mediated BODIPY-prazosin efflux expressed in HEK293 cells at 1 to 5 uM after 30 mins by flow cytometric analysis; assay type: cell-based; settings: hek293, 0.5 h
Outline: (§2)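 Cells seeded at 1.5 × 10^5 cells/well and grown 48 h were exposed to BODIPY-prazosin (0.2 μM) or pheophorbide A (2 μM) for 30 min at 37 °C with or without compound. After washing and trypsinization, intracellular fluorescence was read by flow cytometry (FL4, ≥10 000 events). Percent inhibition = (C−M)/(Cev−M)×100, where Cev is from ABCG2-negative control cells.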

[11] = molecular target: ATP-dependent translocase ABCB1 (Homo sapiens, UniProt P08183); assay: Inhibition of ABCB1 (unknown origin)-mediated rhodamine 123 efflux expressed in mouse NIH/3T3 cells at 5 uM after 30 mins by flow cytometric analysis; assay type: cell-based; settings: nih/3t3, 0.5 h
ABCG2 [12] = molecular target: T2, ABCG2; assay: Inhibition of ABCG2 (unknown origin)-mediated pheophorbide A efflux expressed in HEK293 cells at 1 to 5 uM after 30 mins by flow cytometric analysis relative to control; assay type: cell-based; settings: HEK293 cells expressing ABCG2, probe pheophorbide A, read-out: Imax; outline: as §2
[13] = molecular target: T1, Broad substrate specificity ATP-binding cassette transporter ABCG2; assay: Stimulation of human ABCG2 ATPase activity expressed in Sf9 insect cell membranes at 2 uM after 30 mins by colorimetric analysis relative to basal control in presence of sodium orthovanadate; settings: sf9, 0.5 h

Multidrug resistance-associated protein 1, sequence (P33527 whole entry): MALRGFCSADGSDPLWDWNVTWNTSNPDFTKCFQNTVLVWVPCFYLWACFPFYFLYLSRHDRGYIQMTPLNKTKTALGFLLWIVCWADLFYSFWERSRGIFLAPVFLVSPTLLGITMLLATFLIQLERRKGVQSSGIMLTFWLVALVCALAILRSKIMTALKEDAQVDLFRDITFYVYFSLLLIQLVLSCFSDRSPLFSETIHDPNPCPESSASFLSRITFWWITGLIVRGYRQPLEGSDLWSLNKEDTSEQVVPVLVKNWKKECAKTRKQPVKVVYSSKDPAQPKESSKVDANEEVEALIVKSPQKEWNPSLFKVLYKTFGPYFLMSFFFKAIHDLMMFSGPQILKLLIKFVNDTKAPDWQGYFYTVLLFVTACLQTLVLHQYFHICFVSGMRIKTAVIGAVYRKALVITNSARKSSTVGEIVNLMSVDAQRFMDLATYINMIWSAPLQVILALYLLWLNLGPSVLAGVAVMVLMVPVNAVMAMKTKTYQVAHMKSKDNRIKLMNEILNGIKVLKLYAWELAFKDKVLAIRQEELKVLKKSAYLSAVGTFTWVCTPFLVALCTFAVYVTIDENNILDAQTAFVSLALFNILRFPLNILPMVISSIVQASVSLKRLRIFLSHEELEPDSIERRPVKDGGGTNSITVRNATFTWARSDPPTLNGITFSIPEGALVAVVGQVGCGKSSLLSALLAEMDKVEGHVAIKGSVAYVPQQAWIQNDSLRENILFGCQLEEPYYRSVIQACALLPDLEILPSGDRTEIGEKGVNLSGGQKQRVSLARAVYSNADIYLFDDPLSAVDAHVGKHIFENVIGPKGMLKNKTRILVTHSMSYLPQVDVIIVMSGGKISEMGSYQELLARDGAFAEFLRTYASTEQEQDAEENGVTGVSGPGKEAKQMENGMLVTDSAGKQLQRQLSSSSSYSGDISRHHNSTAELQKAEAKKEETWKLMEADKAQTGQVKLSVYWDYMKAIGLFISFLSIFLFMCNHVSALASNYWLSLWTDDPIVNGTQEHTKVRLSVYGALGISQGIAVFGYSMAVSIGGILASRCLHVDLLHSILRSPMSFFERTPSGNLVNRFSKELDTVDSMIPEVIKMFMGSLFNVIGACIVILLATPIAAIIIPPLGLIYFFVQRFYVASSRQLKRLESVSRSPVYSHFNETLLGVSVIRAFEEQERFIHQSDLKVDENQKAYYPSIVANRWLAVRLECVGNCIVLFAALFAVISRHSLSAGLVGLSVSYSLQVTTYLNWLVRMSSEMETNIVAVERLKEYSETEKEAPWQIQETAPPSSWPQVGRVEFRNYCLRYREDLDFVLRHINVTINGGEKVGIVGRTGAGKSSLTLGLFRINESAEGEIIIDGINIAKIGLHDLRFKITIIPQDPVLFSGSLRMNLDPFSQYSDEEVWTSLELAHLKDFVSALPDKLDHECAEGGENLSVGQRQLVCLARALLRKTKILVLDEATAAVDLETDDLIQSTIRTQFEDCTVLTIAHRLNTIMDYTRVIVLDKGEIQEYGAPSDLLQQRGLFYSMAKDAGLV
ATP-dependent translocase ABCB1, sequence (P08183 whole entry): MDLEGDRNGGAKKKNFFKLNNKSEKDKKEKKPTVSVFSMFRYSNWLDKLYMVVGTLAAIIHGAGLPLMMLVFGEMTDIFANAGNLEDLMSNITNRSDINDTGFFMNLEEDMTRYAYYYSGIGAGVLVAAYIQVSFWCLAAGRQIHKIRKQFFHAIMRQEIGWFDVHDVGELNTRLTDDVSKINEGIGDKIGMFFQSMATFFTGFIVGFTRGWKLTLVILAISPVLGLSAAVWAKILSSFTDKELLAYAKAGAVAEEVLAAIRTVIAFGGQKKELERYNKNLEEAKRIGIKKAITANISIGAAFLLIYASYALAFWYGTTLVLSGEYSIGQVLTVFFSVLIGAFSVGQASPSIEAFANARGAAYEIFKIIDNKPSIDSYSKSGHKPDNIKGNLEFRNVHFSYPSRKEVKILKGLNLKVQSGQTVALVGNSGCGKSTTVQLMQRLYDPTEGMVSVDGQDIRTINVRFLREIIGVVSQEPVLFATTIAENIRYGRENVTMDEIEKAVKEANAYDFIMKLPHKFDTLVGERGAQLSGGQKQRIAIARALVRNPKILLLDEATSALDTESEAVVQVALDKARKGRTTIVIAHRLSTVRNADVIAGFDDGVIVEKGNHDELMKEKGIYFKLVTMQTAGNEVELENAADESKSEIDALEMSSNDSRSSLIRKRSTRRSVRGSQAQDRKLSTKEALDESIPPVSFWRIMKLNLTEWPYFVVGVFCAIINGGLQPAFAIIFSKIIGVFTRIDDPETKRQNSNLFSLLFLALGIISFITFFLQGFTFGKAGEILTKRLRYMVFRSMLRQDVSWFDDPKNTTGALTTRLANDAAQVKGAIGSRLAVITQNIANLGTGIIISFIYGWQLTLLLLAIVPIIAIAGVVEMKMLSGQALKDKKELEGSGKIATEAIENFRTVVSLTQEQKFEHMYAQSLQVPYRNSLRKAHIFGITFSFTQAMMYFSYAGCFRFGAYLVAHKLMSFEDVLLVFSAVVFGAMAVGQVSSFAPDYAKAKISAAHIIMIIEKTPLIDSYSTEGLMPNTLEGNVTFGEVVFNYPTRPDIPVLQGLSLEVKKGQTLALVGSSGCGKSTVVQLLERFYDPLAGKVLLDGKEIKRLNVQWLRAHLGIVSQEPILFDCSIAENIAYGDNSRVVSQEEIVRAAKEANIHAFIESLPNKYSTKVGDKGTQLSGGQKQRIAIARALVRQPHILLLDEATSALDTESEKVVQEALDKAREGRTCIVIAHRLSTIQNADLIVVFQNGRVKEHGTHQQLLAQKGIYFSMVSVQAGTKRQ

Row | Structure (SMILES) | Activity [1] | Emax at 0.5 h (ABCG2 [2]) | EC50 [3] | IC50 [4] | inhibition (INH) [4] | Emax at 0.5 h (ABCG2 [5]) | inhibition (INH) [6] | Activity [7] | EC50 [8] | inhibition (INH) [9] | inhibition (INH) [10] | inhibition (INH) [11] | Emax at 0.5 h (ABCG2 [12]) | fold change (FC) [13]
1 | COc1ccc2[nH]cc(CCN(C)Cc3cc(=O)c4c(OCc5ccc(Br)cc5)cccc4o3)c2c1 | 82.3% | 75% | 600 nM | 820 nM | Dose-dependent effect | 106% | Active | 102.5% | 1130 nM | – | – | – | – | –
2 | O=C(NCc1cn(CCc2c[nH]c3ccccc23)nn1)c1cc(=O)c2c(OCc3ccc(Br)cc3)cccc2o1 | 93.1% | 87% | 460 nM | 250 nM | Dose-dependent effect | 86% | Active | 105.2% | 490 nM | – | – | – | – | –
3 | CN(CCc1cn(C)c2ccccc12)C(=O)c1cc(=O)c2cc(OCc3ccc(Br)cc3)ccc2o1 | 40.9% | 50% | 2150 nM | > 2000 nM | Dose-dependent effect | 61% | Not Active | 72.1% | 2060 nM | – | – | – | – | –
4 | CN(CCc1c[nH]c2ccccc12)C(=O)c1cc(=O)c2c(OCc3ccc(Br)cc3)cccc2o1 | 74.6% | 105% | 570 nM | > 2000 nM | Dose-dependent effect | 89% | Active | 95.9% | 1110 nM | Not Active | Active | Not Active | 80% | –
5 | CN(CCc1c[nH]c2ccccc12)Cc1cc(=O)c2c(OCc3ccc(Br)cc3)cccc2o1.Cl | 57.4% | 46% | 1110 nM | > 2000 nM | Dose-dependent effect | 104% | Active | 95.4% | 1770 nM | – | – | – | – | –
6 | O=C(NCc1cn(Cc2ccc(Br)cc2)nn1)c1cc(=O)c2c(OCc3ccc(Br)cc3)cccc2o1 | 78.7% | 95% | 710 nM | 930 nM | Dose-dependent effect | 76% | Not Active | 91.8% | 570 nM | – | – | – | – | –
7 | O=C(NCc1cn(Cc2ccccc2)nn1)c1cc(=O)c2c(OCc3ccc(Br)cc3)cccc2o1 | 74.3% | 78% | 500 nM | 430 nM | Dose-dependent effect | 76% | Not Active | 95.4% | 1520 nM | – | – | – | – | –
8 | O=c1c(O)c(-c2ccc(O)c(O)c2)oc2cc(O)cc(O)c12 [QUERCETIN] | – | – | – | – | – | – | – | – | – | – | – | – | – | 4.1
9 | COc1ccc2[nH]cc(CCNC(=O)c3cc(=O)c4ccc(OCc5ccc(Br)cc5)cc4o3)c2c1 | 64.6% | 80% | 1540 nM | 10 nM | Dose-dependent effect | 93% | – | 90.1% | 1270 nM | – | – | – | – | 2.1
10 | COc1ccc2[nH]cc(CCNC(=O)c3cc(=O)c4c(OCc5ccc(Br)cc5)cccc4o3)c2c1 | 100.5% | 98% | 50 nM | 380 nM | Dose-dependent effect | 107% | Active | 103.5% | 130 nM | Not Active | Active | Not Active | 80% | –
11 | COc1ccc2[nH]cc(CCN(C)C(=O)c3cc(=O)c4c(OCc5ccc(Br)cc5)cccc4o3)c2c1 | 82.8% | 101% | 530 nM | > 2000 nM | Dose-dependent effect | 96% | Active | 97.4% | 960 nM | Not Active | Active | Not Active | 80% | –
12 | CN(CCc1c[nH]c2ccccc12)C(=O)c1cc(=O)c2cc(OCc3ccc(Br)cc3)ccc2o1 | 47.6% | 54% | 1670 nM | > 2000 nM | Dose-dependent effect | 50% | Not Active | 79.4% | 2580 nM | – | – | – | – | –
13 | COc1ccc2[nH]cc(CCNC(=O)c3cc(=O)c4cc(OCc5ccc(Br)cc5)ccc4o3)c2c1 | 93.3% | 108% | 100 nM | 530 nM | Dose-dependent effect | 109% | Not Active | 99.9% | 290 nM | Not Active | Active | Not Active | 80% | –
14 | CN(CCc1cn(C)c2ccccc12)C(=O)c1cc(=O)c2c(OCc3ccc(Br)cc3)cccc2o1 | 76.4% | 88% | 500 nM | > 2000 nM | Dose-dependent effect | 84% | Active | 98.9% | 1000 nM | Not Active | Active | Not Active | 80% | –

From ChEMBL document CHEMBL3108696, “Structure-activity relationships of chromone derivatives toward the mechanism of interaction with and inhibition of breast cancer resistance protein ABCG2” (J Med Chem, 2013)
